Source: PubChem
PAD4 FP inh – PAD4 (human) enzyme inhibition | Q9UM07 | recombinant PAD4, RCA probe fluorescence polarization | inhibition, % at 6.36 µM | hit rate 0.41% among 330,000;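 active = percent inhibition above a cutoff equal to the mean of all tested compounds plus 3 SD, cut at about 15% in these data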;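 note: 0% = PAD4 with RCA probe and DMSO and 100% = probe without PAD4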
UCH37 inh – inhibitors of human deubiquitinating enzyme UCH37. Q9Y5K5. purified proteasome/UCH37, Ub-AMC cleavage fluorescence. inhibition, % (no concentration beside the values). hit rate 0.33% among 330,000. AID 588478;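 active = mean inhibition over replicate wells above about 20%, limit read from the data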;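 note: 0% = compound-free wells with enzyme and 100% = wells lacking proteasome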
Target sequence (Q9Y5K5 whole entry, looked up): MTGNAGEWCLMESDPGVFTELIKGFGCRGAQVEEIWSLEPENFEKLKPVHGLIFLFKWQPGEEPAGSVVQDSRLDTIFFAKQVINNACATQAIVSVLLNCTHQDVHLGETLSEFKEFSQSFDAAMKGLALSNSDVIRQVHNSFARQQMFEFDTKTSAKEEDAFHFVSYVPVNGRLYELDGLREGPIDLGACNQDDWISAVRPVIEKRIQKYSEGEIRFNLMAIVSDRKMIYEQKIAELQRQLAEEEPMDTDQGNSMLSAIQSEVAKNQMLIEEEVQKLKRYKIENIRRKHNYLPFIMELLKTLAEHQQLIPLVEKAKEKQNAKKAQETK
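Material: Human UCH37 enzyme supplied as purified proteasome complex | Schedule: 30 min compound-proteasome preincubation then 25 min substrate reaction, room temperature | Detection: AMC fluorescence from Ub-AMC cleavage, excitation 355 nm, emission 460 nm | Benchmarks: Wells without proteasome as full block, compound-free enzyme plus substrate as uninhibited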
TDP2 absorb – blocks human TDP2 phosphodiesterase activity; O95551; hit rate 0.34% among 370,000; recombinant TDP2, T5PNP hydrolysis, p-nitrophenol absorbance 415 nm; inhibition, % at 12.8 µM; AID 720702;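 active = inhibition above the mean of all tested compounds plus 3 SD, set per campaign, cut at about 25% in these data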;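 note: 0% = DMSO with enzyme and 100% = buffer with substrate but no TDP2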
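Assay system: recombinant human TDP2 / Reagent: T5PNP substrate at 5 mM, a TopII-DNA adduct mimic / Measured by: epi absorbance from released p-nitrophenol / Evaluation: % inhibition relative to enzyme-containing and enzyme-free wells / Control set: enzyme-free and DMSO wells / Replicates: each compound tested once, singlicate / Schedule: enzyme reaction with compound for 2 h at 37 °C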
HKDC1 inh – inhibitors of human hexokinase HKDC1; inhibition, % at 20 µM; Q2TB90; recombinant HKDC1, G6PDH/diaphorase resazurin coupled fluorescence; hit rate 0.16% among 340,000; AID 493160;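 active = inhibition above about 35% when tested at 20 µM, limit read from the data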;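 note: plate controls were DMSO wells with enzyme for no effect and DMSO wells lacking enzyme for full effect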
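Incubation: 90 min at room temperature in dark / Material: recombinant HKDC1 (HK5) hexokinase enzyme, produced in-house / Quantity: enzyme 5 µg/mL final / Compound: one dose of 20 µM, 1% DMSO / Reagent: glucose and ATP substrates / Buffer or medium: Tris pH 8.0 buffer with MgCl2, Tween-20, BSA, BME / Technique: resorufin fluorescence at 613 nm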
GSTO1 counter – counter-screen for RBBP9 inhibitors: inhibitors of human GSTO1; hit rate 1.1% among 300,000; recombinant GSTO1, activity-based probe fluorescence polarization; P78417; inhibition, % at 5.96 µM;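 active = inhibition above the campaign mean inhibition plus 3 SD, cut at about 35% in these data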;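 note: 0% = GSTO1-1 with DMSO and 100% = wells lacking GSTO1-1 enzyme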
Target sequence (P78417 whole entry, looked up): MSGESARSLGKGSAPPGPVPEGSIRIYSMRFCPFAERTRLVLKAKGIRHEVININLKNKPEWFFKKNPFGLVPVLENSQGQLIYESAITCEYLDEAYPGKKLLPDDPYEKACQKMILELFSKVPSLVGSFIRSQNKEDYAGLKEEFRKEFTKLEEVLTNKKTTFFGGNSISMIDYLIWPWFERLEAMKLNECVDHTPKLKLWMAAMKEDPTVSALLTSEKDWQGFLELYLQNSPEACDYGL
Fh CTSL1 inh – cathepsin L1 inhibition, PFM18AAP counter-screen; recombinant F. hepatica cathepsin L1, Z-Leu-Arg-MCA fluorescence; inhibition, % at 5.96 µM; hit rate 0.49% among 300,000; AID 1906;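 active = inhibition above the mean of all tested compounds plus 3 SD, set per screening campaign, cut at about 17% in these data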;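 note: 0% = plate median of test compound wells and 100% = 1 µM Z-Phe-Ala-diazomethylketone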
Starred values were filed as active, the others as inactive; nt = not tested or not shown; ! = a repeat was not active. In the library only some 1.6% were active in any assay of this set; here they are far more common.

SMILES	PAD4 FP inh	UCH37 inh	TDP2 absorb	HKDC1 inh	GSTO1 counter	Fh CTSL1 inh
O=C1c2ccccc2-c2cc3ccccc3cc21	nt	nt	1	7	nt	nt
Cc1c(N=Nc2c(O)n(C)c(=O)n(C)c2=O)c(=O)n(-c2ccccc2)n1C	0	3	-9	0	39*	2
CC(=O)OC1(c2ccccc2)CC(C(C)(C)C)CN(C(C)(C)C)C1 (configuration not stated)	0	1	0	-4	3	35*
Cc1ccc(CN2C(=O)NC(=O)C3(Cc4c(nc5ccccn5c4=O)N4CCCCCC43)C2=O)cc1 (configuration not stated)	7	-19	5	12	36*	1
CNC(=O)Oc1ccc2c(c1)C(=O)c1ccccc1CO2	1	-3	1	1	-2	21*
O=c1c2ccccc2nc(CSc2ncnc3nc[nH]c23)n1-c1ccccc1Cl	3	2	4	-1	-6	21*
CN(C)C(=O)ON=C(N)COc1ccc(C(C)(C)C)cc1	nt	1	nt	nt	nt	nt
COc1cc(OC)c(C=O)c(OC(=O)N(C)C)c1	2	-1	-1	-3	2	28*
O=C1NC(=O)N(c2ccccc2F)C(=O)/C1=C/c1cn(CC(=O)N2CCOCC2)c2ccccc12	-6	0	-1	1	-5	-8
CC1CCCC(C)N1N=Cc1c[nH]c2ccc(Br)cc12 (configuration not stated)	nt	6	nt	nt	nt	nt
COC(=O)C1=C(c2ccc(F)cc2F)C[C@@H]2CC[C@H]1N2C(=O)N1CCCCC1	9	21*	7	-1	nt	nt
Cc1nc2ccccc2c(=O)n1N=Cc1cc(Br)cc(Br)c1O	nt	0	nt	nt	nt	nt
Nc1ccc2ccc3cccc[n+]3c2c1	12	nt	-10	9	33	3
CN1C(=O)NC(=O)/C(=C/c2ccc([N+](=O)[O-])o2)C1=O	1	22*	9	9	17	-3
CC(CC(c1ccccc1)c1c(O)c2ccccc2oc1=O)=NNC(N)=S (configuration not stated)	nt	1	nt	nt	nt	nt
CCC(C)N1C(=O)/C(=C/c2ccc3c(c2)CCN3CCCCl)C(=O)NC1=S (configuration not stated)	-6	3	7	15	37*	1
CCN(CC)c1ccc(C=Nc2sc3c(c2C#N)C2CCN3CC2)c(O)c1	nt	8	nt	nt	nt	nt
NC(=NN=Cc1ccc(O)cc1)N[N+](=O)[O-]	nt	18	nt	nt	nt	nt
Cc1ccc2c(c1Cl)NC(C(=O)O)C1CC(Sc3ccccc3[N+](=O)[O-])C(Cl)C21 (configuration not stated)	0	6	nt	10	36*	7
CCCCC(=NO)c1c(C)[nH]c2ccccc12	nt	-1	nt	nt	nt	nt
Cc1ccccc1-n1c(O)c(/C=N/c2nccs2)c(=O)[nH]c1=O	-4	3	-2	-4	11	17*!
CCOC(=O)C(CCCN(CC)CC)=NO	nt	3	nt	nt	nt	nt
COc1ccc(N=Nc2c(O)[nH]c(=S)[nH]c2=O)cc1	-24	21*	1	-3	4	11
CNC(=O)Oc1cccc(-c2cn3cc(OC(=O)NC)ccc3n2)c1	11	-49	13	-2	19	0
CC(=O)C1C2c3ccccc3OC1(C)N=c1sc(=Cc3cn(C)nc3C)c(=O)n12 (configuration not stated)	nt	3	nt	nt	nt	nt
SMILES	PAD4 FP inh	UCH37 inh	TDP2 absorb	HKDC1 inh	GSTO1 counter	Fh CTSL1 inh
COc1cc2c(cc1O)C[C@H]1c3c(cc(O)c(OC)c3-2)CCN1C	-9	-9	-7	9	5	1
C(=NNC1=NCCCCC1)c1c[nH]c2ccccc12	nt	12	nt	nt	nt	nt
CN1C(=O)N(C)C(=O)C2(Sc3ccccc3C2=O)C1=O	8	5	27*	-6	6	-4
CN(C)[C@@H]1C(=O)C(C(N)=O)=C(O)[C@@]2(O)C(=O)C3=C(O)c4c(O)ccc(Cl)c4[C@@](C)(O)C3C[C@@H]12 (some centres not stated)	nt	nt	-8	5	nt	nt
Cc1ccccc1N1C(=O)NC(=O)/C(=C/c2ccc(N3CCOCC3)o2)C1=O	-1	21*	14	6	-9	11
O=C1NC(=O)N(c2ccc(F)cc2)C(=O)/C1=C/c1ccsc1	-10	4	-17	1	-12	35*
Cc1ccccc1N1C(=O)NC(=O)/C(=C\c2cc(Br)c(N3CCOCC3)o2)C1=O	-3	23*	13	-3	6	7
O=P(C(=NO)N1CCOCC1)(N1CCOCC1)N1CCOCC1	nt	7	nt	nt	nt	nt
COc1ccc(N2C(=O)/C(=C/c3ccc(OC)c(OC)c3)C(=O)NC2=S)cc1	nt	1	1	-1	nt	nt
O=C1NC(=O)N(CCC2=CCCCC2)C(=O)/C1=C/c1ccc(O)cc1	-2	4	0	4	35*	3
COc1cc(CC2C(=O)N(C)C(=O)N(C)C2=O)ccc1OCc1ccccc1	-1	24*	-13	-17	21	-2
Cc1cccc(N2C(=O)/C(=C/c3ccc(N4CCN(C)CC4)o3)C(=O)NC2=S)c1C	-4	22*	-4	-1	-7	-1
O=C(O)c1cccc2c1NC(c1cccc([N+](=O)[O-])c1)C1CC(Sc3ccccc3[N+](=O)[O-])C(Cl)C21 (configuration not stated)	nt	3	-4	8	nt	nt
CCOc1ccc(Cc2c(O)[nH]c(=O)[nH]c2=O)cc1	1	3	-8	-3	23	-6
Cc1cc(N(CCCl)CCCl)ccc1C=NN=C(N)c1cnccn1	nt	5	nt	nt	nt	nt
O=C1C=C(N2CC2)c2ccccc2C1=O	nt	nt	52*	nt	nt	nt
COc1ccc(N2C(=O)/C(=C/c3ccc(C)o3)C(=O)NC2=S)c(OC)c1	-4	2	1	3	15	-3
CC(CC(c1ccccc1)c1c(O)c2ccccc2oc1=O)=NNc1ccc([N+](=O)[O-])cc1[N+](=O)[O-] (configuration not stated)	nt	10	nt	nt	nt	nt
Cc1ccccc1N1C(=O)/C(=C/c2ccco2)C(=O)NC1=S	-11	nt	nt	nt	36*	2
Cn1c(=O)c2c(nc(N/N=C/c3c(O)n(-c4ccccc4)c(=S)[nH]c3=O)n2C)n(C)c1=O	-6	21*	-4	-3	8	4
